Active and inactive are the calls of the source. The rule behind the calls is not given here.
Assays:
HCC2429 [1] = test: Antiproliferative activity against human HCC2429 cells for 72 hrs incubation measured by Celltiter Glo Cell Viability assay; assay type: functional, cell-based; conditions: HCC2429, 72 h
Procedure, shortened: (§1)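 Cells exposed to inhibitor over 10 nM–25 µM for 72 h; viability read by CellTiter Glo luminescence. IC50 taken from dose-response curve fit. Mean ± SD of three technical replicates.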

[2] = Antiproliferative activity against human 00-143 cells for 72 hrs incubation measured by Celltiter Glo Cell Viability assay; assay type: functional, cell-based; conditions: 00-143, 72 h; procedure, shortened: as §1
Ty-82 = test: Antiproliferative activity against human Ty-82 cells for 72 hrs incubation measured by Celltiter Glo Cell Viability assay; assay type: functional, cell-based; conditions: TY82, 72 h; procedure, shortened: as §1
HCC2429 [3] = test: Inhibition of p300/CBP in human HCC2429 cells assessed as H3K27ac protein acetylation at 1 microM for 3 days by immunofluorescence analysis; assay type: cell-based; conditions: time 3.0 day
Procedure, shortened: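 HCC2429 cells treated 3 days with 1 µM or DMSO. H3K27ac, BRD4-NUT and wild-type BRD4 imaged by immunofluorescence.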

HCC2429 [4] = test: Inhibition of p300/CBP in human HCC2429 cells assessed as H3K27ac protein acetylation at MYC promoter and TP63 enhancer region with 1 microM for 3 days by ChIP analysis; assay type: cell-based; conditions: time 3.0 day
Procedure, shortened: (§2)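 HCC2429 cells held 3 days at 1 µM or DMSO. Chromatin precipitated with H3K27ac, NUT or normal rabbit IgG antibodies. MYC promoter and TP63 enhancer quantified by qPCR as fold enrichment over IgG. Mean ± SEM, four independent experiments.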

HCC2429 [5] = test: Inhibition of p300/CBP in human HCC2429 cells assessed as BRD4-NUT level at MYC promoter and TP63 enhancer region with 1 microM for 3 days by ChIP analysis; assay type: cell-based; conditions: time 3.0 day; procedure, shortened: as §2
HCC2429 [6] = test: Downregulation of MYC mRNA level in human HCC2429 cells for 48 hrs treatment by qRT-PCR analysis; assay type: functional, cell-based
Procedure, shortened: (§3)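 HCC2429 cells treated at indicated concentrations for 48 h. MYC, CCAT1 and TP63 mRNA measured by quantitative RT-PCR.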

HCC2429 [7] = test: Downregulation of CCAT1 mRNA level in human HCC2429 cells for 48 hrs treatment by qRT-PCR analysis; assay type: functional, cell-based; procedure, shortened: as §3
HCC2429 [8] = test: Downregulation of TP63 mRNA level in human HCC2429 cells for 48 hrs treatment by qRT-PCR analysis; assay type: functional, cell-based; procedure, shortened: as §3
HCC2429 [9] = test: Downregulation of MYC protein level in human HCC2429 cells for 48 hrs treatment by qRT-PCR analysis; assay type: functional, cell-based; conditions: in the assay text read “immunoblot analysis” for “qRT-PCR analysis”
Procedure, shortened: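 HCC2429 cells treated at indicated concentrations for 48 h. MYC and H3K27ac protein assessed by immunoblot.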

HCC2429 [10] = test: Induction of squamous differentiation in human HCC2429 cells assessed as accumulation of pan-keratin in cytoplasm at 0.5 microM for 5 days by immunofluorescence staining method; assay type: functional, cell-based; conditions: time 5.0 day
Procedure, shortened: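 HCC2429 cells exposed 5 days to 0.5 µM. Cytokeratin detected by immunofluorescence.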

HCC2429 [11] = test: Induction of squamous differentiation in human HCC2429 cells assessed as flattening of cells at 0.5 microM for 5 days by immunofluorescence staining method; assay type: functional, cell-based; conditions: time 5.0 day
HCC2429 [12] = test: Induction of cell cycle arrest in human HCC2429 cells assessed as G1 cell cycle arrest at 0.5 microM incubated for 24 hrs by flow cytometry analysis; assay type: functional, cell-based
Procedure, shortened: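 HCC2429 cells exposed to 0.5 or 1 µM for 24, 48 and 72 h, then analysed by flow cytometry. Mean ± SEM, three independent experiments.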

HCC2429 [13] = test: Induction of apoptosis in human HCC2429 cells assessed as cleaved caspase-3 expression at 0.5 microM incubated for 48 hrs by immunoblot analysis; assay type: functional, cell-based
Procedure, shortened: (§4)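 HCC2429 cells given 0.5 or 1 µM for 24, 48 and 72 h. Cleaved caspase-3 detected by immunoblot.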

HCC2429 [14] = test: Induction of apoptosis in human HCC2429 cells assessed as cleaved caspase-3 expression at 0.5 microM incubated for 72 hrs by immunoblot analysis; assay type: functional, cell-based; procedure, shortened: as §4
HCC2429 [15] = test: Induction of apoptosis in human HCC2429 cells assessed as cleaved caspase-3 expression at 250 nM incubated for 72 hrs in presence of JQ1 by immunoblot analysis; assay type: functional, cell-based
Procedure, shortened: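 HCC2429 cells treated 72 h with 250 nM alone, 50 nM JQ1 alone, or both combined. Cleaved caspase-3 detected by immunoblot.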

HCC2429 [16] = test: Inhibition of colony formation in human HCC2429 cells assessed as inhibition in colony formation at 250 nM incubated for 72 hrs in presence of JQ1 by crystal violet staining based assay; assay type: functional, cell-based
Procedure, shortened: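 HCC2429 cells incubated 72 h with 250 nM, 50 nM JQ1, or both. Colony formation then scored.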

HCC2429 [17] = test: Induction of cell differentiation in human HCC2429 cells assessed as c-fos mRNA level at 250 nM for 5 days in presence of JQ1 by qRT-PCR analysis; assay type: functional, cell-based; conditions: time 5.0 day
Procedure, shortened: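 HCC2429 cells given 250 nM, 50 nM JQ1, or the combination for 5 days. KRT10, KRT14, TGM1 and c-fos mRNA by qRT-PCR. Mean ± SEM of three independent experiments.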

TC-797 = test: Induction of squamous differentiation in human TC-797 cells assessed as change in cell phenotype at 0.5 microM for 5 days by immunofluorescence staining method; assay type: functional, cell-based; conditions: time 5.0 day
PER-403 = test: Induction of squamous differentiation in human PER-403 cells assessed as change in cell phenotype at 0.5 microM for 5 days by immunofluorescence staining method; assay type: functional, cell-based; conditions: time 5.0 day
HCC2429 [18] = test: Induction of cell differentiation in human HCC2429 cells assessed as increase in c-fos mRNA level at 0.5 microM for 5 days by qRT-PCR analysis
HCC2429 [19] = test: Induction of cell differentiation in human HCC2429 cells assessed as increase in involucrin-protein level at 0.5 microM for 5 days by immunoblot analysis

IC50 (HCC2429 [1]): 750 nM
Compound: CNC(=O)Nc1ccc2c(c1)CC[C@@]21OC(=O)N(CC(=O)N(Cc2ccc(F)cc2)[C@@H](C)C(F)(F)F)C1=O [A-485]
IC50 [2]: 980 nM
IC50 (Ty-82): 210 nM
inhibition (HCC2429 [3]): Active
inhibition (HCC2429 [4]): Active
inhibition (HCC2429 [5]): Active
Activity (HCC2429 [6]): Active
Activity (HCC2429 [7]): Active
Activity (HCC2429 [8]): Active
Activity (HCC2429 [9]): Active
Activity (HCC2429 [10]): Active
Activity (HCC2429 [11]): Active
Activity (HCC2429 [12]): Active
Activity (HCC2429 [13]): Active
Activity (HCC2429 [14]): Active
Activity (HCC2429 [15]): Active
inhibition (HCC2429 [16]): Active
Activity (HCC2429 [17]): Active
Activity (TC-797): Active
Activity (PER-403): Active
Activity (HCC2429 [18]): Active
Activity (HCC2429 [19]): Active
